Each block holds one compound with its values, some of them ahead of it. Calls of active or inactive are those of the source. No cut-off for these calls is given here.
Columns and labels:
Mus musculus [1] = assay: Anti-diabetic activity in 8 hrs-fasted ICR mouse assessed as increase in GLP1 levels at 1 mg/kg, po pretreated for 60 mins followed by glucose challenge and measured 5 to 10 mins post glucose challenge by OGTT relative to control; type: functional
Procedure, shortened: (§1)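 Male ICR mice (n = 10/group), fasted 8 h, dosed orally at 0.3, 1 or 3 mg/kg 1 h before oral glucose at 3 g/kg. Blood was collected at 0, 5 and 10 min into tubes with valine pyrrolidide and EDTA. Active GLP-1[7-36 amide] and insulin measured by kit. Two-way ANOVA with Fisher's LSD against vehicle.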

Mus musculus [2] = assay: Anti-diabetic activity in 6 h-fasted db/db mouse assessed as inhibition of DPP4 in plasma at 10 mg/kg, po administered as single dose pretreated for 60 mins followed by glucose challenge and measured after 120 mins post glucose challenge by OGTT; type: functional, organism-based
Mus musculus [3] = assay: Anti-diabetic activity in db/db mouse assessed as increase in glucose tolerance at 10 mg/kg, po dosed once weekly for 8 weeks by OGTT; type: functional, organism-based
Mus musculus [4] = assay: Anti-diabetic activity in ICR mouse assessed as inhibition of DPP4 in plasma at 3 mg/kg, po administered as single dose using Gly-Pro-AMC as substrate and measured after 7 days post dose by fluorometric assay relative to control; type: functional
Procedure, shortened: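 Male ICR mice (n = 10/group), fasted 2 h, given single oral doses of 0.03–3 mg/kg in 0.5% CMC-Na, with pre-dose baseline blood. Blood was drawn at 1–168 h. […] DPP-4 was read continuously for 5 min at 37 °C with 10 µM Gly-Pro-AMC in 100 mM HEPES pH 7.5 containing 0.1 mg/mL BSA (ex 360/em 460 nm). % activity is the treated rate over each animal's own baseline rate.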

Mus musculus [5] = assay: Anti-diabetic activity in 8 hrs-fasted ICR mouse assessed as reduction in blood glucose AUC (0 to 120 mins) at 3 mg/kg, po pretre at ed for 60 mins followed by glucose challenge and measured after 120 mins post glucose challenge by OGTT rel at ive to control; type: functional
Procedure, shortened: (§2)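 Male ICR mice (n = 10/group), fasted 8 h, dosed orally at 0.03, 0.3 or 3 mg/kg in 0.5% CMC-Na 1 h before an oral glucose load of 3 g/kg. Glucometer readings at −60, 0, 15, 30, 60, 90 and 120 min. Glucose AUC0–120 min by the trapezoidal method; one-way ANOVA with Fisher's LSD against vehicle.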

Mus musculus [6] = assay: Anti-diabetic activity in db/db mouse assessed as reduction in fasting blood glucose at 10 mg/kg, po dosed once weekly for 8 weeks; type: functional; parameters: scale not given: the % may be the effect or the level left
Mus musculus [7] = assay: Anti-diabetic activity in db/db mouse assessed as increase in glucose-induced insulin secretion at 10 mg/kg, po dosed once weekly for 8 weeks pretreated for 60 mins followed by glucose challenge and measured after 120 mins post glucose challenge by OGTT relative to control; type: functional
Mus musculus [8] = assay: Anti-diabetic activity in db/db mouse assessed as HbA1c levels at 10 mg/kg, po dosed once weekly for 8 weeks; type: functional
Mus musculus [9] = assay: Anti-diabetic activity in 8 hrs-fasted ICR mouse assessed as increase in insulin levels at 1 mg/kg, po pretreated for 60 mins followed by glucose challenge by OGTT; type: functional, organism-based; procedure, shortened: as §1
Mus musculus [10] = assay: Anti-diabetic activity in 8 hrs-fasted ICR mouse assessed as reduction in blood glucose AUC (0 to 120 mins)at 0.3 mg/kg, po pretreated for 60 mins followed by glucose challenge and measured after 120 mins post glucose challenge by OGTT relative to control; type: functional; procedure, shortened: as §2
Mus musculus [11] = assay: Anti-diabetic activity in 6 hrs-fasted db/db mouse assessed as reduction in blood glucose AUC (0 to 120 mins) at 10 mg/kg, po pretre at ed for 60 mins followed by glucose challenge and measured after 120 mins post glucose challenge by OGTT rel at ive to control
Mus musculus [12] = assay: Anti-diabetic activity in mouse assessed as inhibition of DPP4 in plasma at 3 mg/kg, po administered as single dose pretreated for 60 mins followed by glucose challenge and measured over 168 hrs post dose
[13] = MRT (0 to infinity) in Sprague-Dawley rat at 1 mg/kg, iv by LC-MS-MS analysis; type: ADME, organism-based; settings: in vivo
[14] = Terminal half life in ICR mouse at 2 mg/kg, po by LC-MS-MS analysis; type: ADME, organism-based; settings: in vivo, read-out: beta t1/2 (converted)
Procedure, shortened: (§3)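 Male ICR mice (n = 4/group), fasted 2 h, given a single oral dose of 2 mg/kg. Baseline blood was taken into EDTA, then samples at 1, 2, 4, 6, 8, 24, 48, 72, 96 and 120 h. Plasma was kept at -80 °C and concentrations measured by LC/MS/MS. Parameters came from noncompartmental analysis; values are means.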

[15] = Toxicity in db/db mouse assessed as induction of abnormal weight gain at 3 to 10 mg/kg, po dosed once weekly for 8 weeks; type: organism-based; settings: in vivo, 1344 h
[16] = Tmax in Sprague-Dawley rat at 2 mg/kg, po by LC-MS-MS analysis; type: ADME, organism-based; settings: in vivo
[17] = AUCt in Sprague-Dawley rat at 1 mg/kg, iv by LC-MS-MS analysis; type: ADME, organism-based; settings: in vivo
[18] = Terminal half life in Sprague-Dawley rat at 1 mg/kg, iv by LC-MS-MS analysis; type: ADME, organism-based; settings: in vivo, read-out: beta t1/2 (converted)
[19] = AUCt in Sprague-Dawley rat at 2 mg/kg, po by LC-MS-MS analysis; type: ADME, organism-based; settings: in vivo
[20] = Initial plasma concentration in Sprague-Dawley rat at 1 mg/kg, iv by LC-MS-MS analysis; type: ADME, organism-based
Mus musculus [21] = assay: Initial plasma concentration in ICR mouse at 2 mg/kg, po by LC-MS-MS analysis; type: ADME, organism-based; settings: in vivo; procedure, shortened: as §3
[22] = Toxicity in ICR mouse assessed as effect on organ index at 30 mg/kg, po administered once daily for 14 consecutive days; type: organism-based; settings: in vivo
Procedure, shortened: (§4)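 ICR mice dosed orally at 30 mg/kg once daily for 14 consecutive days. Endpoints were clinical signs, body weight, organ index, blood parameters and serum biochemistry, each compared with a control group.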

[23] = Plasma concentration in Sprague-Dawley rat at 2 mg/kg, po by LC-MS-MS analysis; type: ADME, organism-based; settings: in vivo
[24] = MRT (0 to infinity) in ICR mouse at 2 mg/kg, po by LC-MS-MS analysis; type: ADME, organism-based; settings: in vivo; procedure, shortened: as §3
[25] = Toxicity in ICR mouse assessed as effect on clinical signs at 30 mg/kg, po administered once daily for 14 consecutive days; type: organism-based; settings: in vivo; procedure, shortened: as §4
[26] = AUCt in ICR mouse at 2 mg/kg, po by LC-MS-MS analysis; type: ADME, organism-based; settings: in vivo; procedure, shortened: as §3
[27] = Clearance in Sprague-Dawley rat at 1 mg/kg, iv by LC-MS-MS analysis; type: ADME, organism-based; settings: in vivo
Rattus norvegicus = assay: Initial plasma concentration in Sprague-Dawley rat at 2 mg/kg, po by LC-MS-MS analysis; type: ADME, organism-based; settings: in vivo
[28] = AUC (0 to infinity) in Sprague-Dawley rat at 1 mg/kg, iv by LC-MS-MS analysis; type: ADME, organism-based; parameters: dose 1 mg/kg, route intravenous, time infinity; settings: in vivo
[29] = Toxicity in db/db mouse assessed as induction of discomfort signs at 3 to 10 mg/kg, po dosed once weekly for 8 weeks; type: organism-based; settings: in vivo, 1344 h
[30] = Cmax in Sprague-Dawley rat at 2 mg/kg, po by LC-MS-MS analysis; type: ADME, organism-based; parameters: dose 2 mg/kg, route oral; settings: in vivo
[31] = Cmax in Sprague-Dawley rat at 1 mg/kg, iv by LC-MS-MS analysis; type: ADME, organism-based; parameters: dose 1 mg/kg, route intravenous; settings: in vivo
[32] = AUC (0 to infinity) in ICR mouse at 2 mg/kg, po by LC-MS-MS analysis; type: ADME, organism-based; parameters: dose 2 mg/kg, route oral, time infinity; settings: in vivo; procedure, shortened: as §3
[33] = Oral bioavailability in Sprague-Dawley rat at 2 mg/kg after 24 hrs by LC-MS-MS analysis; type: ADME, organism-based; settings: in vivo
[34] = Toxicity in ICR mouse assessed as effect on body weight at 30 mg/kg, po administered once daily for 14 consecutive days; type: organism-based; settings: in vivo; procedure, shortened: as §4
Mus musculus [35] = assay: Anti-diabetic activity in 8 hrs-fasted ICR mouse assessed as increase in insulin levels at 3 mg/kg, po pretreated for 60 mins followed by glucose challenge by OGTT; type: functional, organism-based; procedure, shortened: as §1
[36] = Toxicity in ICR mouse assessed at 300 mg/kg, po administered as single dose; type: organism-based; settings: in vivo
Procedure, shortened: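 ICR mice given a single oral dose of 300 mg/kg to assess acute toxicity.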

[37] = biological target: Voltage-gated inwardly rectifying potassium channel KCNH2 (Homo sapiens, UniProt Q12809); assay: Inhibition of human ERG by patch clamp assay
[38] = Cmax in ICR mouse at 2 mg/kg, po by LC-MS-MS analysis; type: ADME, organism-based; parameters: dose 2 mg/kg, route oral; settings: in vivo; procedure, shortened: as §3
[39] = Toxicity in ICR mouse assessed as effect on serum biochemical parameters at 30 mg/kg, po administered once daily for 14 consecutive days; type: organism-based; settings: in vivo; procedure, shortened: as §4
[40] = Volume of distribution at steady state in Sprague-Dawley rat at 1 mg/kg, iv by LC-MS-MS analysis; type: ADME, organism-based; settings: in vivo, read-out: Vdss
[41] = Plasma concentration in Sprague-Dawley rat at 2 mg/kg, po after 24 hrs by LC-MS-MS analysis; type: ADME, organism-based; settings: in vivo
[42] = Tmax in ICR mouse at 2 mg/kg, po by LC-MS-MS analysis; type: ADME, organism-based; settings: in vivo; procedure, shortened: as §3
Mus musculus [43] = assay: Anti-diabetic activity in db/db mouse assessed as reduction in fasting blood glucose at 3 mg/kg, po dosed once weekly for 8 weeks; type: functional; parameters: scale not given: the % may be the effect or the level left
[44] = Toxicity in db/db mouse assessed as induction of distress signs at 3 to 10 mg/kg, po dosed once weekly for 8 weeks; type: organism-based; settings: in vivo, 1344 h
[45] = Toxicity in ICR mouse assessed as effect on blood parameter at 30 mg/kg, po administered once daily for 14 consecutive days; type: organism-based; settings: in vivo; procedure, shortened: as §4

Voltage-gated inwardly rectifying potassium channel KCNH2, sequence (Q12809 whole entry): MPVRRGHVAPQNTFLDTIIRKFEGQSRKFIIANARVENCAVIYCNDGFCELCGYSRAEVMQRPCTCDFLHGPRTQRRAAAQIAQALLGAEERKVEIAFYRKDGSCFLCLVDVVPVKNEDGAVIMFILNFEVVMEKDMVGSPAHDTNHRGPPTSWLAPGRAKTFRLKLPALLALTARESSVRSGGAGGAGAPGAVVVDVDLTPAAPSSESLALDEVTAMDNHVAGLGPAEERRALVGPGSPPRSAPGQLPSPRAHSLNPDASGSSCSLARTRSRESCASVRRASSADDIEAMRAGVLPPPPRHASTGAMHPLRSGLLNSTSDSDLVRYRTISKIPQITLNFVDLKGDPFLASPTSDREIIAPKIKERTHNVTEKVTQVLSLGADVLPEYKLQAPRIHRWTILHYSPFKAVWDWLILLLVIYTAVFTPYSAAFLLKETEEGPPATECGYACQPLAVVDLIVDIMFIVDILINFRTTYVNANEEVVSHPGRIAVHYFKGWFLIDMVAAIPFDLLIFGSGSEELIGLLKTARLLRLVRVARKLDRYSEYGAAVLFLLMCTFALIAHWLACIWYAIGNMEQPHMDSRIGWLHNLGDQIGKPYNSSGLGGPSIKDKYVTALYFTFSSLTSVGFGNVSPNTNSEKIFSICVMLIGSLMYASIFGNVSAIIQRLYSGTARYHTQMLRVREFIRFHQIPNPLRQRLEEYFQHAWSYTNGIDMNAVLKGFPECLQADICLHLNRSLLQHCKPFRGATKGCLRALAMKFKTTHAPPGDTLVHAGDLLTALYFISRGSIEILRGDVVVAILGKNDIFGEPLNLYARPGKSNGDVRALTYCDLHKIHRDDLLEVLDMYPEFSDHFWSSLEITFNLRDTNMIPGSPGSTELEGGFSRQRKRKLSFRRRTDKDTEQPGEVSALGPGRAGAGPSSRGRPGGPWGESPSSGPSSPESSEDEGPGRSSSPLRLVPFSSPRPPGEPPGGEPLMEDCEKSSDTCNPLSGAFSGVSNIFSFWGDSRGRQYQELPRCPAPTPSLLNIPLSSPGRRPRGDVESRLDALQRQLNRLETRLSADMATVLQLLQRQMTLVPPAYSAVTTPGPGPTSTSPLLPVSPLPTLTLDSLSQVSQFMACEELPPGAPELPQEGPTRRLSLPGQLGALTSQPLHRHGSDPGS

Structure (SMILES): CS(=O)(=O)n1cc2c(n1)CN([C@H]1CO[C@H](c3cc(F)ccc3F)[C@@H](N)C1)C2 [OMARIGLIPTIN]
fold change (FC) (Mus musculus [1]): 1.6 - 1.7 | inhibition (Mus musculus [2]): Active | Activity (Mus musculus [3]): Active | inhibition (Mus musculus [4]): Active | inhibition in vivo at 3 mg/kg (Mus musculus [5]): 22.1% | Activity (Mus musculus [6]): 26.6% | fold change (FC) (Mus musculus [7]): 1.8 | Activity (Mus musculus [8]): Active | Activity (Mus musculus [9]): Active | inhibition in vivo at 0.3 mg/kg (Mus musculus [10]): 14.6% | inhibition in vivo at 10 mg/kg (Mus musculus [11]): 8.3%

Structure (SMILES): Cn1c(=O)cc(N2CCC[C@@H](N)C2)n(Cc2cc(F)ccc2C#N)c1=O [TRELAGLIPTIN]
inhibition (Mus musculus [2]): Active | Activity (Mus musculus [3]): Active | Activity (Mus musculus [6]): 16.8% | fold change (FC) (Mus musculus [7]): 1.7 | Activity (Mus musculus [8]): Active | inhibition in vivo at 10 mg/kg (Mus musculus [11]): 19.3%

MRT inf [13]: 15.9 h | half-life [14]: 25.3 h | Tmax [16]: 6.67 h | AUC(0-t) [17]: 11.8 µg·h/mL | half-life [18]: 11.9 h | AUC(0-t) [19]: 23.2 µg·h/mL | C0 [20]: 2.01 µg/mL | C0 (Mus musculus [21]): 1.77337 µg/mL | Drug uptake [23]: Active | MRT inf [24]: 40.7 h | AUC(0-t) [26]: 82 µg·h/mL | clearance [27]: 0.066 L/h/kg | C0 (Rattus norvegicus): 1.38747 µg/mL | AUC(0-inf) [28]: 15.4 µg·h/mL | Cmax [30]: 1.39 µg/mL | Cmax [31]: 2.01 µg/mL | AUC(0-inf) [32]: 85.6 µg·h/mL | bioavailability [33]: 98.5% | Cmax [38]: 1.77 µg/mL | Vd [40]: 2.07 L/kg | Drug uptake [41]: Active | Tmax [42]: 10.2 h
Structure (SMILES): COc1cc2c3c(ccc2cc1C#N)O[C@H](c1cc(F)c(F)cc1F)[C@@H](N)C3
inhibition in vivo at 3 mg/kg (Mus musculus [12]): > 80% | Activity [15]: Non-Toxic | Activity (Mus musculus [3]): Active | inhibition in vivo at 3 mg/kg (Mus musculus [4]; 168 h): ≤ 80% | inhibition in vivo at 3 mg/kg (Mus musculus [5]): 27.2% | Activity [22]: Non-Toxic | Activity [25]: Non-Toxic | Activity (Mus musculus [6]): 33.1% | Activity (Mus musculus [8]): 3.56% | Activity [29]: Non-Toxic | Activity [34]: Non-Toxic | Activity (Mus musculus [35]): Active | Activity [36]: Non-Toxic | IC50 [37]: > 40 µM | Activity [39]: Non-Toxic | inhibition in vivo at 0.3 mg/kg (Mus musculus [10]): 16.4% | Activity (Mus musculus [43]): 24.7% | inhibition in vivo at 10 mg/kg (Mus musculus [11]): 18.3% | Activity [44]: Non-Toxic | Activity [45]: Non-Toxic
